Measured values taken from ChEMBL document CHEMBL1143592, “N-terminal sugar conjugation and C-terminal Thr-for-Thr(ol) exchange in radioiodinated Tyr3-octreotide: effect on cellular ligand trafficking in vitro and tumor accumulation in vivo” (J Med Chem, 2005).
pEC50, pIC50: −log10 of the molar value.

Experiments:
[1] = target: T1, Somatostatin receptor type 2 (Homo sapiens, UniProt P30874); experiment: Relative effective concentration against human somatostatin receptor type 2 expressed in CHO cells; (n=3); type: cell-based; settings: cho
T1 sequence (P30874 whole entry): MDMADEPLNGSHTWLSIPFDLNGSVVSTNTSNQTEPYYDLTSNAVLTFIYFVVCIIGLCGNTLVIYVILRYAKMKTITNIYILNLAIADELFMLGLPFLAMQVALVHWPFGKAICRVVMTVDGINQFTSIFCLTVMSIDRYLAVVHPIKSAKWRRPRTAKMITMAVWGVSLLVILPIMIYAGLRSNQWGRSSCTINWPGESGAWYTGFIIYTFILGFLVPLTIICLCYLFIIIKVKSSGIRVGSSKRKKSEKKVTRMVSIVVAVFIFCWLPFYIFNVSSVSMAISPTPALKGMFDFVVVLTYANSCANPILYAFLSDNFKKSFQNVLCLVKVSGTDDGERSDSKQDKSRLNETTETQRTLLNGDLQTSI
Outline: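 Dual-tracer internalization in CHO cells stably expressing N-terminally tagged hsst2 (90000–120000 cells/well, plated the day before). Acid wash at pH 5 removed surface-bound activity; nonspecific uptake was taken with 5 µM TOC; triplicates. EC50 is expressed relative to [125I]TOC.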

[2] = target: Somatostatin receptor type 1 (Homo sapiens, UniProt P30872); experiment: In vitro inhibition of [125I][Leu8,D-Trp22,Tyr25] somatostatin 28 binding to human somatostatin receptor type 1 expressed in CHO-K1 cells; (n=3); type: cell-based
Sequence of Somatostatin receptor type 1 (P30872 whole entry): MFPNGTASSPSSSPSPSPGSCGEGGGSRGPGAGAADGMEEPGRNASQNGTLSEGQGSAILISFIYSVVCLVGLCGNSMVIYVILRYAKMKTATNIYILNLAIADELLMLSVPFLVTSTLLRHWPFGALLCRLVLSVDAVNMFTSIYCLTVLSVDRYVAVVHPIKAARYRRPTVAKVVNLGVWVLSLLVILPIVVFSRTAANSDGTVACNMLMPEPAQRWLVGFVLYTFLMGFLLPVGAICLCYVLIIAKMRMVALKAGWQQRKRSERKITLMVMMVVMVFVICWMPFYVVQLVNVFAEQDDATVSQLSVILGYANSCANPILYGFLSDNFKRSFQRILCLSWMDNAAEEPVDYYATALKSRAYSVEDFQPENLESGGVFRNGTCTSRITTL

[3] = target: Somatostatin receptor type 4 (Homo sapiens, UniProt P31391); experiment: In vitro inhibition of [125I][Leu8,D-Trp22,Tyr25] somatostatin 28 binding to human somatostatin receptor type 4 expressed in CCL39 cells; (n=3); type: cell-based
Sequence of Somatostatin receptor type 4 (P31391 whole entry): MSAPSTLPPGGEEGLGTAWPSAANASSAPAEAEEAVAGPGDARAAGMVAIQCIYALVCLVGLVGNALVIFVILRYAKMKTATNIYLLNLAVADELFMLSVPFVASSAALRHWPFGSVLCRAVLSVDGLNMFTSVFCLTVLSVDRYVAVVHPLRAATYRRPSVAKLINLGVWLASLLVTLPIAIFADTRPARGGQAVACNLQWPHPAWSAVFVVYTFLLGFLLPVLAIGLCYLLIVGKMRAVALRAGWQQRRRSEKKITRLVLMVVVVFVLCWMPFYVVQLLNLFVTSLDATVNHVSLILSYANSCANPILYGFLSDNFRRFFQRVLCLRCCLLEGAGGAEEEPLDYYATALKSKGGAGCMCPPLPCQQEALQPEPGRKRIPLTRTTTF
Outline: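 Membrane pellets from CCL39 cells stably expressing hsst4 were sectioned onto slides for receptor autoradiography. Full displacement of the universal somatostatin radioligand used unlabeled peptide at 0.1–1000 nM, with somatostatin 28 run in parallel at the same concentrations. Values are mean ± SD.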

[4] = target: T1, Somatostatin receptor type 2; experiment: In vitro inhibition of [125I][Leu8,D-Trp22,Tyr25] somatostatin 28 binding to human somatostatin receptor type 2 expressed in CCL39 cells; (n=3); type: cell-based
[5] = target: Somatostatin receptor type 3 (Homo sapiens, UniProt P32745); experiment: In vitro inhibition of [125I][Leu8,D-Trp22,Tyr25] somatostatin 28 binding to human somatostatin receptor type 3 expressed in CCL39 cells; (n=3); type: cell-based
Sequence of Somatostatin receptor type 3 (P32745 whole entry): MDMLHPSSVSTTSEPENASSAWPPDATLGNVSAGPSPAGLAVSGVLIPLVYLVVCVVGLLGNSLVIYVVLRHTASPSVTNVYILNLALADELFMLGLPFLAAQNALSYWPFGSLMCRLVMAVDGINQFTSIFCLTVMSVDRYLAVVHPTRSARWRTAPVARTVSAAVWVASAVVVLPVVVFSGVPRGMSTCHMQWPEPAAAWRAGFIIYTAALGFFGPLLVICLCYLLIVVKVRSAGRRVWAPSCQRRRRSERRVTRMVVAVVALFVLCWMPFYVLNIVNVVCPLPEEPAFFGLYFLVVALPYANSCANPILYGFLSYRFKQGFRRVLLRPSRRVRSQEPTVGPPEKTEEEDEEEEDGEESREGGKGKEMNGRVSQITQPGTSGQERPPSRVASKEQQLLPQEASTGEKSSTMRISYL

[6] = target: Somatostatin receptor type 5 (Homo sapiens, UniProt P35346); experiment: In vitro inhibition of [125I][Leu8,D-Trp22,Tyr25] somatostatin 28 binding to human somatostatin receptor type 5 expressed in CHO-K1 cells; (n=3); type: cell-based
Sequence of Somatostatin receptor type 5 (P35346 whole entry): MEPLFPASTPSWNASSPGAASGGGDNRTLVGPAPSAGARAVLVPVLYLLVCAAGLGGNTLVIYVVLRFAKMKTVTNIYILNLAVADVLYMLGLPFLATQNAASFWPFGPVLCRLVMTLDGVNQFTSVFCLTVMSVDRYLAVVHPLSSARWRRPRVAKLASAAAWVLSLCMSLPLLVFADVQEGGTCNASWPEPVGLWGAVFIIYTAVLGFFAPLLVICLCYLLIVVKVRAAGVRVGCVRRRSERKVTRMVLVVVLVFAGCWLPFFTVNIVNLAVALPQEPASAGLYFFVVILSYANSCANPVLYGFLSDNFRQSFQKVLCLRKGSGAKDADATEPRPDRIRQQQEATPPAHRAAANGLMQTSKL

[7] = target: Somatostatin receptor type 2 (Rattus norvegicus) (UniProt P30680); experiment: In vivo tumor accumulation was determined in nude mice bearing rat pancreatic AR42J tumor cell expressed with somatostatin receptor type 2;60 min p.i.; (n=3-5); type: functional, organism-based; settings: AR-42J
Sequence of Somatostatin receptor type 2 (Rattus norvegicus) (P30680 whole entry): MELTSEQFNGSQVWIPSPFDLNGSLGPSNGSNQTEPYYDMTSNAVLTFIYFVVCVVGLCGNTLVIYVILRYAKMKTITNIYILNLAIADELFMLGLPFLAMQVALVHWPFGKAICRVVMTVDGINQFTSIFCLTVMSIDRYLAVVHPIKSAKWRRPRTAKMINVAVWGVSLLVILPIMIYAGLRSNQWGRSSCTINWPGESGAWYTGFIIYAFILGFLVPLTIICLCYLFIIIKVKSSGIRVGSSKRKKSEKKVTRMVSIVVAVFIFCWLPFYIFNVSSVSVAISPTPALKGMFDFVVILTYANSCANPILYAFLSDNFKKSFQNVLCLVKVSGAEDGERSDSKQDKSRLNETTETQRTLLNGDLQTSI
Outline: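 Female Swiss nu/nu mice, 6–8 weeks, were inoculated s.c. in the flank with (2.5–5) × 10⁶ AR42J cells in serum-free RPMI 1640 and used after 10 days (tumors 150–500 mg). About 370 kBq of radioiodinated peptide in 100 µL PBS pH 7.4 was given i.v. into the tail vein. Tumor was excised 60 min p.i. and gamma-counted; results are % ID/g.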

[8] = tested as the 123I-labelled form

Row | Molecule | pIC50 ([2]; cho-k1) | pIC50 [3] | pIC50 [4] | pIC50 ([5]; ccl39) | pIC50 [6] | ID/g [7, 8] [%] | further results
1 | C[C@@H](O)[C@H](CO)NC(=O)[C@@H]1CSSC[C@H](NC(=O)[C@H](N)Cc2ccccc2)C(=O)N[C@@H](Cc2ccc(O)c([125I])c2)C(=O)N[C@H](Cc2c[nH]c3ccccc23)C(=O)N[C@@H](CCCCN)C(=O)N[C@@H]([C@@H](C)O)C(=O)N1 |  |  |  |  |  |  | pEC50 [1]: 9.00
2 | C[C@@H](O)[C@H](CO)NC(=O)[C@@H]1CSSC[C@H](NC(=O)[C@@H](Cc2ccccc2)NC[C@]2(O)OC[C@H](O)[C@@H](O[C@@H]3O[C@@H](CO)[C@@H](O[C@@H]4O[C@@H](CO)[C@@H](O)[C@H](O)[C@@H]4O)[C@H](O)[C@@H]3O)[C@@H]2O)C(=O)N[C@@H](Cc2ccc(O)c(I)c2)C(=O)N[C@H](Cc2c[nH]c3ccccc23)C(=O)N[C@@H](CCCCN)C(=O)N[C@@H]([C@@H](C)O)C(=O)N1 | < 5.00 | < 6.00 | 8.96 | 6.68 | 6.96 |  | 
3 | C[C@@H](O)[C@H](CO)NC(=O)[C@@H]1CSSC[C@H](NC(=O)[C@@H](Cc2ccccc2)NC[C@]2(O)OC[C@H](O)[C@@H](O[C@@H]3O[C@@H](CO)[C@@H](O[C@@H]4O[C@@H](CO)[C@@H](O)[C@H](O)[C@@H]4O)[C@H](O)[C@@H]3O)[C@@H]2O)C(=O)N[C@@H](Cc2ccc(O)c([123I])c2)C(=O)N[C@H](Cc2c[nH]c3ccccc23)C(=O)N[C@@H](CCCCN)C(=O)N[C@@H]([C@@H](C)O)C(=O)N1 |  |  |  |  |  |  | pEC50 [1]: 9.00
4 | C[C@@H](O)[C@H](CO)NC(=O)[C@@H]1CSSC[C@H](NC(=O)[C@@H](N)Cc2ccccc2)C(=O)N[C@@H](Cc2ccc(O)c(I)c2)C(=O)N[C@H](Cc2c[nH]c3ccccc23)C(=O)N[C@@H](CCCCN)C(=O)N[C@@H]([C@@H](C)O)C(=O)N1 |  |  |  |  |  |  | ID/g ([7]; tested as the 125I-labelled form): 5.5%
5 | C[C@@H](O)[C@H](NC(=O)[C@@H]1CSSC[C@H](NC(=O)[C@H](N)Cc2ccccc2)C(=O)N[C@@H](Cc2ccc(O)c(I)c2)C(=O)N[C@H](Cc2c[nH]c3ccccc23)C(=O)N[C@@H](CCCCN)C(=O)N[C@@H]([C@@H](C)O)C(=O)N1)C(=O)O |  |  |  |  |  | 21.2 | 
6 | C[C@@H](O)[C@H](NC(=O)[C@@H]1CSSC[C@H](NC(=O)[C@@H](Cc2ccccc2)NC[C@]2(O)OC[C@H](O)[C@@H](O[C@@H]3O[C@@H](CO)[C@@H](O[C@@H]4O[C@@H](CO)[C@@H](O)[C@H](O)[C@@H]4O)[C@H](O)[C@@H]3O)[C@@H]2O)C(=O)N[C@@H](Cc2ccc(O)c(I)c2)C(=O)N[C@H](Cc2c[nH]c3ccccc23)C(=O)N[C@@H](CCCCN)C(=O)N[C@@H]([C@@H](C)O)C(=O)N1)C(=O)O | < 5.00 | 6.08 | 9.02 | 6.08 | 6.49 |  | 
7 | C[C@@H](O)[C@H](CO)NC(=O)[C@@H]1CSSC[C@H](NC(=O)[C@H](Cc2ccccc2)NC[C@]2(O)OC[C@H](O)[C@@H](O[C@@H]3O[C@@H](CO)[C@@H](O[C@@H]4O[C@@H](CO)[C@@H](O)[C@H](O)[C@@H]4O)[C@H](O)[C@@H]3O)[C@@H]2O)C(=O)N[C@@H](Cc2ccc(O)c(I)c2)C(=O)N[C@H](Cc2c[nH]c3ccccc23)C(=O)N[C@@H](CCCCN)C(=O)N[C@@H]([C@@H](C)O)C(=O)N1 |  |  |  |  |  | 4.9 | 
8 | GALLIUM OXODOTREOTIDE | < 5.00 | 6.52 | 9.70 | < 6.00 | 6.42 |  | 
9 | C[C@@H](O)[C@H](NC(=O)[C@@H]1CSSC[C@H](NC(=O)[C@@H](Cc2ccccc2)NC[C@]2(O)OC[C@H](O)[C@@H](O[C@@H]3O[C@@H](CO)[C@@H](O)[C@H](O)[C@@H]3O)[C@@H]2O)C(=O)N[C@@H](Cc2ccc(O)c(I)c2)C(=O)N[C@H](Cc2c[nH]c3ccccc23)C(=O)N[C@@H](CCCCN)C(=O)N[C@@H]([C@@H](C)O)C(=O)N1)C(=O)O | < 5.00 | 6.10 | 9.11 | 6.12 | 6.68 |  | 
10 | C[C@@H](O)[C@H](NC(=O)[C@@H]1CSSC[C@H](NC(=O)[C@@H](Cc2ccccc2)NC(=O)CCS[C@@H]2O[C@@H](CO)[C@H](O)[C@H](O)[C@@H]2O)C(=O)N[C@@H](Cc2ccc(O)c(I)c2)C(=O)N[C@H](Cc2c[nH]c3ccccc23)C(=O)N[C@@H](CCCCN)C(=O)N[C@@H]([C@@H](C)O)C(=O)N1)C(=O)O | < 6.00 | 6.32 |  | 6.31 | 6.38 |  | 
11 | C[C@@H](O)[C@@H]1NC(=O)[C@H](CCCCN)NC(=O)[C@@H](Cc2c[nH]c3ccccc23)NC(=O)[C@H](Cc2ccc(O)c(I)c2)NC(=O)[C@@H](NC(=O)[C@@H](Cc2ccccc2)NC[C@]2(O)OC[C@H](O)[C@@H](O)[C@@H]2O)CSSC[C@@H](C(=O)N[C@H](CO)[C@@H](C)O)NC1=O | < 6.00 | 6.08 | 8.66 | 6.45 | 7.19 |  | 
12 | C[C@@H](O)[C@H](NC(=O)[C@@H]1CSSC[C@H](NC(=O)[C@@H](Cc2ccccc2)NC(=O)CCS[C@@H]2O[C@@H](CO)[C@@H](O)[C@H](O)[C@@H]2O)C(=O)N[C@@H](Cc2ccc(O)c(I)c2)C(=O)N[C@H](Cc2c[nH]c3ccccc23)C(=O)N[C@@H](CCCCN)C(=O)N[C@@H]([C@@H](C)O)C(=O)N1)C(=O)O | < 6.00 | 6.45 |  | 6.40 | 6.51 |  | 
13 | C[C@@H](O)[C@H](NC(=O)[C@@H]1CSSC[C@H](NC(=O)[C@H](Cc2ccccc2)NC[C@]2(O)OC[C@H](O)[C@@H](O[C@@H]3O[C@@H](CO)[C@@H](O)[C@H](O)[C@@H]3O)[C@@H]2O)C(=O)N[C@@H](Cc2ccc(O)c(I)c2)C(=O)N[C@H](Cc2c[nH]c3ccccc23)C(=O)N[C@@H](CCCCN)C(=O)N[C@@H]([C@@H](C)O)C(=O)N1)C(=O)O |  |  |  |  |  | 11.2 | 
14 | C[C@@H](O)[C@H](NC(=O)[C@@H]1CSSC[C@H](NC(=O)[C@@H](Cc2ccccc2)NC[C@H]2O[C@H](O)[C@H](O)[C@@H](O)[C@@H]2O)C(=O)N[C@@H](Cc2ccc(O)c(I)c2)C(=O)N[C@H](Cc2c[nH]c3ccccc23)C(=O)N[C@@H](CCCCN)C(=O)N[C@@H]([C@@H](C)O)C(=O)N1)C(=O)O |  |  |  |  |  | 20.5 | 
15 | C[C@@H](O)[C@H](CO)NC(=O)[C@@H]1CSSC[C@H](NC(=O)[C@H](Cc2ccccc2)NC[C@]2(O)OC[C@H](O)[C@@H](O)[C@@H]2O)C(=O)N[C@@H](Cc2ccc(O)c(I)c2)C(=O)N[C@H](Cc2c[nH]c3ccccc23)C(=O)N[C@@H](CCCCN)C(=O)N[C@@H]([C@@H](C)O)C(=O)N1 |  |  |  |  |  | 8.7 | 
16 | EDOTREOTIDE YTTRIUM | < 5.00 | < 5.00 |  |  |  |  | 
17 | C[C@@H](O)[C@H](CO)NC(=O)[C@@H]1CSSC[C@H](NC(=O)[C@H](Cc2ccccc2)NC[C@]2(O)OC[C@H](O)[C@@H](O[C@@H]3O[C@@H](CO)[C@@H](O)[C@H](O)[C@@H]3O)[C@@H]2O)C(=O)N[C@@H](Cc2ccc(O)c(I)c2)C(=O)N[C@H](Cc2c[nH]c3ccccc23)C(=O)N[C@@H](CCCCN)C(=O)N[C@@H]([C@@H](C)O)C(=O)N1 |  |  |  |  |  | 5.2 | 
18 | C[C@@H](O)[C@H](NC(=O)[C@@H]1CSSC[C@H](NC(=O)[C@@H](Cc2ccccc2)NC[C@@]2(O)OC[C@@H](O)[C@@H](O)[C@@H]2O)C(=O)N[C@@H](Cc2ccc(O)c(I)c2)C(=O)N[C@H](Cc2c[nH]c3ccccc23)C(=O)N[C@@H](CCCCN)C(=O)N[C@@H]([C@@H](C)O)C(=O)N1)C(=O)O | < 6.00 | 5.99 | 8.70 | < 6.00 | 6.28 |  | 
19 | C[C@@H](O)[C@H](CO)NC(=O)[C@@H]1CSSC[C@H](NC(=O)[C@@H](Cc2ccccc2)NC[C@]2(O)OC[C@H](O)[C@@H](O[C@@H]3O[C@@H](CO)[C@@H](O)[C@H](O)[C@@H]3O)[C@@H]2O)C(=O)N[C@@H](Cc2ccc(O)c(I)c2)C(=O)N[C@H](Cc2c[nH]c3ccccc23)C(=O)N[C@@H](CCCCN)C(=O)N[C@@H]([C@@H](C)O)C(=O)N1 | < 5.00 | < 6.00 | 8.92 | 6.61 | 7.12 |  | 
20 | C[C@@H](O)[C@H](NC(=O)[C@@H]1CSSC[C@H](NC(=O)[C@@H](Cc2ccccc2)NC(=O)CN2CCN(CC(=O)O)CCN(CC(=O)O)CCN(CC(=O)O)CC2)C(=O)N[C@@H](Cc2ccc(O)cc2)C(=O)N[C@H](Cc2c[nH]c3ccccc23)C(=O)N[C@@H](CCCCN)C(=O)N[C@@H]([C@@H](C)O)C(=O)N1)C(=O)O |  |  |  |  |  |  | pIC50 [2]: < 5.00; pIC50 [5]: < 6.00
21 | C[C@@H](O)[C@H](NC(=O)[C@@H]1CSSC[C@H](NC(=O)[C@H](Cc2ccccc2)NC[C@]2(O)OC[C@H](O)[C@@H](O[C@@H]3O[C@@H](CO)[C@@H](O[C@@H]4O[C@@H](CO)[C@@H](O)[C@H](O)[C@@H]4O)[C@H](O)[C@@H]3O)[C@@H]2O)C(=O)N[C@@H](Cc2ccc(O)c(I)c2)C(=O)N[C@H](Cc2c[nH]c3ccccc23)C(=O)N[C@@H](CCCCN)C(=O)N[C@@H]([C@@H](C)O)C(=O)N1)C(=O)O |  |  |  |  |  | 25.1 | 
